Bounds are passed on as bounds.

The assay concerns Neutrophil. The experiment in a line: Antiinflammatory activity in human neutrophils assessed as fMLP-induced superoxide release after 5 mins by spectrometry. Type of assay: functional, cell-based. In a few lines:
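Neutrophils isolated from venous blood of healthy volunteers (20–35 years) by double-gradient Ficoll–Hypaque centrifugation, with hypotonic lysis of red cells. Cells at 1 × 10^6 cells/mL pretreated with test agents (100 µmol/L) at 37 °C for 5 min. Then stimulated with fMLP (1 µmol/L) with ferricytochrome c (0.5 mg/mL). Extracellular O2•– read continuously at 550 nm. Inhibition % = [(control−resting)−(compound−resting)]/(control−resting) × 100.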
A word on the IC50: it is the point on the concentration scale where inhibition reaches its midpoint. Take `C[C@H](c1ccccc1)c1cccc([C@@H](C)c2ccccc2)c1O`: the half-maximal inhibitory concentration (IC50) is above 100 µM.
Consider `CC(C)Cc1ccc(C(C)C(=O)O)cc1` (centres undefined) [IBUPROFEN], for which the concentration for half-maximal inhibition (IC50) was determined as 32.5 µM.
As for `CC(C)=CCc1cc(/C=C/CO)ccc1O`, the figure is 75.1 µM.
As to `COc1cc2oc(=O)ccc2cc1O` [ISOSCOPOLETIN], the IC50 is 77.5 µM.
`COc1c2ccoc2nc2c(OC)cccc12` [GAMMA-FAGARINE]: the IC50 was above 100 µM.
Take `COc1cc([C@H]2Oc3c(OC)cc(/C=C/C=O)cc3[C@@H]2CO)cc(OC)c1O`: the 50% inhibitory concentration (IC50) was 19.3 µM.
As to `COc1cc([C@H]2Oc3c(OC)cc(/C=C/C=O)cc3[C@@H]2CO)ccc1O`, the concentration for half-maximal inhibition (IC50) came out at 31.9 µM.
For the compound `COc1cc(C=O)cc(OC)c1O` [SYRINGALDEHYDE], the IC50 was above 100 µM.
With `Cn1c(=O)c2c(c3ccccc31)OC(C)(C)[C@@H]1[C@@H]2C[C@]2(C)C[C@H]1c1c(c3ccccc3n(C)c1=O)O2` [PARAENSIDIMERIN C], the half-maximal inhibitory concentration (IC50) was above 100 µM.
The value for `COc1cc(/C=C/CO)ccc1OCC=C(C)C` was above 100 µM.
As for `CC(C)=CCOc1ccc(/C=C/CO)cc1` [EVOFOLIN C], the figure is 9.64 µM; as for `COc1c2[nH]c3occc3c(OC)c-2ccc1=O` [HAPLOPINE], 57.3 µM; as for `COc1cc2ccc(=O)oc2cc1OC` [SCOPARONE], above 100 µM.
For `COc1cc([C@@H]2Oc3c(OC)cc(/C=C/CO)cc3[C@H]2CO)cc(OC)c1O`, the 50% inhibitory concentration (IC50) came out at 11.8 µM.
As for `Cn1c(=O)c2c(c3ccccc31)O[C@]1(C)C[C@@H]3c4c(c5ccccc5[nH]c4=O)OC(C)(C)[C@H]3[C@H]2C1`, the IC50 was above 100 µM.
Take `Cn1c(=O)c2c(c3ccccc31)OC(C)(C)C=C2`: the IC50 was determined as 4.28 µM.
The value for `COc1cc2ccc(=O)oc2c(OC)c1OC` [FRAXIDIN METHYL ETHER] was 47.1 µM.
On to `CC(c1ccccc1)c1ccc(O)c(C(C)c2ccccc2)c1` (centres undefined), for which the IC50 was above 100 µM.
With `CC(C)(O)[C@H](O)COc1ccc(/C=C/CO)cc1`, the IC50 turned out to be 32.5 µM.

The values above are taken from ChEMBL document CHEMBL1141277, “New phenylpropenoids, bis(1-phenylethyl)phenols, bisquinolinone alkaloid, and anti-inflammatory constituents from Zanthoxylum integrifoliolum” (J Nat Prod, 2007).
